# According to ChEMBL document CHEMBL4513216, “Probing the Open Global Health Chemical Diversity Library for Multistage-Active Starting Points for Next-Generation Antimalarials” (ACS Infect Dis, 2020):
# Experiment: Toxicity liver stage against HepG2, at 10uM
# Type: cell-based
# Parameters: test concentration 10 uM, cell line HepG2-A16-CD81EGFP
# Details: human, HepG2-A16-CD81EGFP cells; read-out: INHIBITION
# Procedure, shortened: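 Uninfected HepG2-A16-CD81EGFP cells, 3 × 10^3 per well, 1536-well, plated on prespotted compound at 10 μM final, parasite-free screening media added to match infected plates; puromycin 10 μM positive, DMSO 0.5% negative; run in parallel with 48 h PbLuc assay at 37 °C, 5% CO2; viability by CellTiter-Glo luminescence, normalized to controls.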
row,Structure (SMILES),cytotoxicity at 10 µM [%]
1,CC(C)CN1C[C@@H]2OCC(=O)N(Cc3nccn3C)[C@@H]2C1,0.174
2,O[C@@H]1C[C@@H](c2nc(-c3ccccc3)no2)N(Cc2cccnc2)C1,3.69
3,CC(=O)N1CCC(N2CCOC[C@H]2c2nc(-c3ccccc3)c[nH]2)CC1,1.74
4,COC(=O)[C@@H]1CN(S(=O)(=O)c2ccccc2)CCN1S(C)(=O)=O,0.471
5,COC(=O)[C@@H]1Cc2ncn(C)c2CN1S(=O)(=O)c1ccc(C)cc1,2.08
6,CCS(=O)(=O)N1CCc2ccc(NC(=O)NC(C)(C)C)cc21,-6.69
7,CN1CC[C@H](N(Cc2ccccc2)C2COC2)C[C@H](O)C1,4.27
8,CC(C)CN1CC(O)CN(C(=O)c2cccc(C(F)(F)F)c2)CC1=O (stereo not given),-7.08
9,Cn1nc(-c2ccccc2)c(Cl)c1C(=O)O,-45
10,CNC(=O)c1cn(C)c(-c2nc3cc(NC(C)=O)ccc3n2C)c1OC,-42.5
11,O=C(NCCN1CCOCC1)c1nc2ccccc2c(=O)[nH]1,11.3
12,O=C(Nc1ccccc1F)C1CN(C(=O)c2ccc3c(c2)OCO3)C1,-5.96
13,CS(=O)(=O)N1CCc2ccc(=O)n(CC3CCOCC3)c2CC1,6.4
14,CN(Cc1cccnc1)CC1CC12CCN(Cc1nccs1)CC2 (stereo not given),10.2
15,O=C(c1ccc(F)cc1)N1C[C@@H]2CN(c3ncccn3)C[C@@H]2C1,7.98
16,CC(=O)N1C[C@H]2CCCN(c3ncc(C)cn3)[C@H]2C1,9.52
17,CCS(=O)(=O)N1CCN(C(=O)C(C)C)CC2(CC(=O)N(C)C2)C1 (stereo not given),8.4
18,Cc1ccoc1C(=O)N1CCCC2(CCCN2S(C)(=O)=O)C1 (stereo not given),-143
19,O=C(NCC1CC1)[C@H]1CC[C@@H]2[C@@H](CCN2Cc2nccs2)O1,6.93
20,O=C(O)c1cc(-c2ccccc2)ns1,1.91
21,CC(C)(C)n1ncc2c1NC(=O)CC2c1c(F)cccc1F (stereo not given),-1.53
22,CN(C)c1ccc(C(=O)NCC2(c3ccccc3)CCOCC2)cc1,6.52

row,Structure (SMILES),cytotoxicity at 10 µM [%]
1,Cn1cnnc1S(=O)(=O)C1CCN(S(=O)(=O)C2CC2)CC1,-9.99
2,O=C1CNc2ncnc(Nc3cccc(Cn4cccn4)c3)c2N1,19.8
3,CSc1ccc(-c2noc(CN(Cc3ccccc3)C(C)C)n2)cc1,3.88
4,Cc1c(NC(=O)c2cccc(Br)c2)c(C(=O)N(C)C)nn1C,2.35
5,OC1(c2ccccc2F)CCN(Cc2ccccc2N2CCCC2)CC1,13.2
6,CCn1ncc(S(=O)(=O)N2CCCC3(CC=CNC3=O)C2)c1C (stereo not given),-7.6
7,Cc1n[nH]c(C)c1-c1cnc(CC2CCN(C)C2)cn1 (stereo not given),-2.11
8,Cn1nc(C2CCNC2)c2c(C(=O)NC3CC3)cc(C3CC3)nc21 (stereo not given),13.9
9,CCC(CC(=O)NS(=O)(=O)C(C)C)c1ccccc1 (stereo not given),-49.1
10,CC(C)OCc1ccc(CNC(=O)NC2(CO)CCCC2)cc1,-48.9
11,COCCN1CCC(CNc2cnc3ccccc3n2)CC1,-46.6
12,CN(Cc1cc(Br)c2c(c1)OCO2)Cc1cscn1,-12.2
13,Cc1ccc(S(=O)(=O)Cc2nsc(N(C)C)n2)c(C)c1,-25.2
14,Cc1nc(NC(=O)C(C)N(C)Cc2ccc3c(c2)OCO3)sc1C (stereo not given),0.787
15,O=C(c1ccccc1O)N1CCn2c(nnc2C(F)(F)F)C1,14.6
16,Cc1noc(CCCC(=O)N2CCN(C)CC2c2ccccc2)n1 (stereo not given),-6.73
17,COc1cccc(C2CCCN2C(=O)NCCCn2cccn2)c1 (stereo not given),15.5
18,Cc1cc2n(n1)CC(CNC1CCN(CCc3ccccc3)CC1)CN2 (stereo not given),2.7
19,CCNC(=O)N(CCCO)C1CCCc2ccccc21 (stereo not given),-11
20,CC(C)c1noc(C(C)N2CCN(c3ccc(C#N)cn3)CC2)n1 (stereo not given),-2.57
21,O=C(c1n[nH]c(=O)c2ccccc12)N1CCCC1Cn1cccn1 (stereo not given),-0.743
22,COc1cc2c(cc1OC)S(=O)(=O)N(Cc1ccc(C)cc1)C2=O,8.74

row,Structure (SMILES),cytotoxicity at 10 µM [%]
1,CC(=O)Nc1ccc(/C=C/c2ncc(C(=O)O)s2)cc1,-3.54
2,OC[C@@H](O)CN(CCC(F)(F)F)c1ncc(Cl)cn1,12.8
3,COCCN(CCOC)c1ncccc1I,-2.69
4,c1ccc(Cn2ccnc2CNC2CCCOc3ccccc32)cc1 (stereo not given),-4.34
5,CN(CCc1ccccn1)C(=O)C(O)c1ccc(Br)cc1 (stereo not given),-0.779
6,CC(C)c1noc(OCc2cccc(C#N)c2)n1,-43.6
7,CC1CCCN(C(=O)c2ncncc2Cl)C1 (stereo not given),8.43
8,O=C(Cn1cc(Cl)cn1)N1CCNC1=O,-13.2
9,CCC1(CNCc2ncc[nH]2)CCCC1,-3.09
10,Cc1cccc(CNc2nnc(C(C)C)o2)c1,12.2
11,CCS(=O)(=O)N1CC[C@H]2OCC[C@@]2(C(=O)NC)C1,-72.6
12,C[C@H]1C[C@@H]2CCN(Cc3ccco3)C[C@H]2O1,-80.1
13,Cn1ccnc1SCCNC(=O)Cn1cnc2ccccc2c1=O,-20.7
14,O=C(c1cccc(S(=O)(=O)NC[C@@H]2C[C@H](F)CN2)c1)N1CCCCC1,3.5
15,CCCN1CCCC2(CCN(C(=O)CCCn3cncn3)C2)C1=O (stereo not given),-1.84
16,OC1(CNCCCN2CCCc3ccccc32)CNCCOC1 (stereo not given),13.2
17,CCOc1ccc(CN2CCN(CCOC)[C@@H]3CS(=O)(=O)C[C@@H]32)cc1,-1.25
18,Cc1nc(CN2CCCC(CCc3ccccc3C(F)(F)F)C2)no1 (stereo not given),2.79
19,NCc1cn(CC2CCCN(C(=O)NCc3ccc(Cl)cc3)C2)nn1 (stereo not given),-22
20,CC(C)c1noc(CCNC(=O)C2COc3ccccc3C2)n1 (stereo not given),-1.24
21,CN1CCc2[nH]nc(C(=O)N3CCCC4(CC3)CNC(=O)O4)c2C1 (stereo not given),-44.6
22,COC[C@@]12CC[C@@H](N3CCOCC3)C[C@H]1CCN(c1ncccc1C)C2,-1.33

row,Structure (SMILES),cytotoxicity at 10 µM [%]
1,O=C(NCC1CCCO1)Nc1nnc(C(F)(F)F)s1 (stereo not given),1.72
2,Cc1cc(C)n(CC(C)NCc2nc(-c3cccnc3)no2)n1 (stereo not given),0.107
3,COCC[C@]1(O)CCN(CC(=O)NCc2ccccc2C)C[C@H]1C,-5.31
4,Cc1nn(C)c(C)c1-c1cc(-c2cc(CC(=O)O)cs2)nc(N)c1C#N,0.701
5,CCCc1nc(C)cc(N2CCNC(C(=O)Nc3ccc(C)nc3)C2)n1 (stereo not given),-48.5
6,CCc1ncc(C(=O)N2CCN(c3cnn(C)c(=O)c3)CC2)cn1,-8.3
7,CO[C@H]1CN(C(C)C)C[C@@H]1NC(=O)c1cc(COc2ccccc2)[nH]n1,-2.43
8,CCc1nnc(CN(C)C(=O)C2CC(=O)N(C3CC3)C2)o1 (stereo not given),2.28
9,CN(Cc1n[nH]c2c1CCC2)C(=O)CCc1cc2n(n1)CCNC2,-10.5
10,COCCN(C)C[C@@H]1CN(C(=O)c2ccc(O)c(Cl)c2)C[C@@H]1CO,10.5
11,COC(=O)C(C)NCc1ccc2[nH]c(C)c(C)c2c1 (stereo not given),2.4
12,CN1CCCC[C@@H]2[C@H]1[C@@H](c1ccccc1)CCN2C(=O)c1cnccn1,-3.81
13,COc1ccccc1CC(=O)N1CCC(NCc2ccccn2)CC1,-11.5
14,CC(C)n1ccnc1CN1CCCN(C(=O)c2cnc[nH]2)CC1,-11.9
15,Cc1ncccc1CNC1CCCN(Cc2noc(C3CC3)n2)C1 (stereo not given),-1.34
16,CC(Cn1ccnc1)NC(=O)C1(c2ccccc2)CC1 (stereo not given),-5.74
17,COc1ccc(CN2CCN(C(=O)c3ccc(C)n3C)CC2)cc1,-0.0113
18,Cc1csc(N2CCCN(C(=O)c3occc3C)CC2)n1,-13.8
19,Cc1ncc2c(n1)CN(CC(=O)Nc1ccc(Cl)cn1)CC2,-6.19
20,CNc1snc(C)c1C(=O)N1CCCC(n2cccn2)C1 (stereo not given),-3.81
21,COc1ccc(COCC(O)CNC(=O)c2ccc(C#N)cc2)cc1 (stereo not given),0.561
22,COCc1nc(C(=O)N2CCCC2c2ccc(OC)cc2)cs1 (stereo not given),-3.81

row,Structure (SMILES),cytotoxicity at 10 µM [%]
1,COc1cc(CNC(=O)c2c(C)noc2C(C)C)ccn1,-7.9
2,COc1cccc(S(=O)(=O)NC(=O)COc2c(C)cccc2C)c1,-5.84
3,CCN(Cc1ccc2c(c1)OCCO2)S(=O)(=O)N(C)C(C)C,-9.21
4,O=C(Cc1ccc2c(c1)CCC2)NCCNc1ncccn1,-3.93
5,CCc1ccc(S(=O)(=O)Nc2cc(OC)c(OC)cc2C(=O)O)s1,-7.22
6,Cc1ccc(-c2nc(CN3CCc4c(ncn4C)C3)cs2)o1,-11.3
7,CC(C)c1cc(CNC(=O)N2CCC(Cc3cnn(C)c3)C2)on1 (stereo not given),-10.9
8,CC(=O)N1CCCN(C(=O)CCc2c(C)noc2C)CC1,-6.38
9,Cc1cc(C)n(C2CN(CC(O)c3ccc4c(c3)OCO4)C2)n1 (stereo not given),-15.7
10,O=C(NCc1ccc(-n2cncn2)nc1)c1ccoc1,-2.38
11,Cc1cccc(CCC(=O)N2CCCC(c3cc(C(N)=O)[nH]n3)C2)c1 (stereo not given),-7.1
12,Cn1ccc(C(=O)NCc2cccc(N3CCCCC3=O)c2)cc1=O,-6.68
13,CCN1CCN(Cc2ccnc(-c3cccnc3)n2)CC1,-5.23
14,Cc1cc(C(=O)N2CCC3(C2)CN(c2ccsc2)C(=O)CN3C)[nH]n1 (stereo not given),-75.2
15,Cc1noc(C)c1CN1CC[C@H]2OCC[C@@]2(C(=O)NCC2CC2)C1,-77.2
16,Cc1ccc(Oc2cc(CN)ccn2)cc1C,-0.578
17,C[C@H]1C[C@H]2CN(Cc3ccccn3)CC[C@@H]2O1,-78.2
18,NCC1[C@H]2CN(Cc3ccccc3F)C[C@@H]12 (stereo not given in full),-7.52
19,Fc1ccc(CN2CCCn3cnc(COCC4CC4)c3C2)cc1,7.43
20,Cc1ccc2c(c1)CN(C(=O)c1cccnc1)C(CN(C)C)CO2 (stereo not given),-25.5
21,O=C1NCC[C@]12CN(Cc1nccs1)C[C@H]2c1ccccc1,11
22,CSCCCN1C[C@@H]2CC[C@H]1CN(Cc1[nH]cnc1C)C2,1.2
